Experimental data taken from ChEMBL document CHEMBL2169744, “Discovery and optimization of potent and selective imidazopyridine and imidazopyridazine mTOR inhibitors” (Bioorg Med Chem Lett, 2012).
In brackets after ≈: the same amount, converted by molar mass. Activity calls are given as the source filed them. The calls are words filed in the database; no cut-off is given here.

What was measured:
[1] = Inhibition of mTORC2-mediated AKT Ser473-phosphorylation in human U87 cells; assay type: cell-based, U-87MG ATCC; settings: U-87 MG
In short: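 Cell assay in U87 cells measuring pAKT (S473), n ≥ 2.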

[2] = Apparent permeability from basal to apical side of pig LLC-PK1 cells; assay type: ADME, cell-based, Sus scrofa
[3] = Solubility of the compound in phosphate buffered saline; assay type: physicochemical
[4] = Volume of distribution at steady state in rat at 1 mg/kg, iv; assay type: ADME, organism-based; parameters: dose 1 mg/kg, route intravenous; settings: in vivo, read-out: Vdss
[5] = organism: Mus musculus; experiment: animal or person; settings: Liver, 6 h
[6] = test system: Mus musculus; experiment: Inhibition of PI3Kalpha in po dosed mouse assessed as inhibition of HGF-induced AKT Thr308-phosphorylation in liver tissue at 100 mg/kg, po measured at 24 hrs; assay type: functional, organism-based; parameters: dose 100 mg/kg
In short: (§1)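 Time course in mouse liver: single oral dose of 100 mg/kg, sampled at 3, 6, 8 and 24 h. Inhibition of HGF-induced pAKT (S473 and T308) and pS6 in liver tissue measured against vehicle controls.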

[7] = Antitumor activity against human U87MG cells xenografted in mouse assessed as tumor growth inhibition at 30 mg/kg, po administered BID for 2 weeks relative to vehicle-treated control; assay type: functional, U-87MG ATCC; settings: U-87 MG, 336 h, read-out: TGI
In short: (§2)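 Mice bearing established U87-MG tumours dosed orally with vehicle or compound at 10, 30 or 60 mg/kg QD or 30 mg/kg BID for 2 weeks. Tumour volume (mm3) tracked, mean ± SE, n = 10. TGI relative to vehicle controls; significance by repeated-measures ANOVA followed by Dunnett's test.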

[8] = Oral bioavailability in rat at 1 mg/kg; assay type: ADME, organism-based; settings: in vivo
[9] = test system: Rattus norvegicus; experiment: Drug metabolism in po dosed Sprague-Dawley rat assessed as pyrazole glucuronide derivative; assay type: ADME, organism-based; settings: in vivo
[10] = Solubility of the compound in simulated intestinal fluid; assay type: physicochemical
[11] = Solubility of the compound in 0.01 N HCl; assay type: physicochemical; settings: 0.01 N HCl; read-out: solubility
[12] = Antitumor activity against human U87MG cells xenografted in mouse assessed as tumor growth inhibition at 60 mg/kg, po administered QD for 2 weeks relative to vehicle-treated control; assay type: functional, U-87MG ATCC; settings: U-87 MG, 336 h, read-out: TGI; in short: as §2
[13] = test system: Mus musculus; experiment: Inhibition of mTORC1 in po dosed mouse assessed as inhibition of HGF-induced pS6-phosphorylation in liver tissue at 100 mg/kg, po measured at 24 hrs; assay type: functional, organism-based; parameters: dose 100 mg/kg; in short: as §1
[14] = Drug excretion in po dosed Sprague-Dawley rat urine; assay type: ADME, organism-based; settings: in vivo
[15] = Half life in rat at 1 mg/kg, iv; assay type: ADME, organism-based; parameters: dose 1 mg/kg, route intravenous; settings: in vivo
[16] = test system: Mus musculus; experiment: Inhibition of PI3Kalpha in po dosed mouse assessed as inhibition of HGF-induced AKT Thr308-phosphorylation in liver tissue after 6 hrs; assay type: functional, organism-based
In short: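 Single oral dose to mice of vehicle (50% PEG400, 1% Pluronic F68, pH 2.2 with MSA) or compound at 10, 30 or 100 mg/kg, n = 3 per dose. HGF-stimulated liver taken at 6 h; pAKT (S473, T308) and pS6RP measured in lysate by MSD assay. Plasma drug levels measured. Factorial ANOVA versus vehicle, then Dunnett's test.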

[17] = Clearance in human liver microsomes; assay type: ADME, Microsome; settings: read-out: CLH
[18] = Half life in rat at 0.5 mg/kg, iv; assay type: ADME, organism-based; parameters: dose 0.5 mg/kg, route intravenous; settings: in vivo
[19] = test system: U-87MG ATCC; experiment: Antitumor activity against human U87MG cells xenografted in po dosed mouse assessed as tumor growth inhibition administered BID for 2 weeks; assay type: functional, organism-based; in short: as §2
[20] = organism: Mus musculus; experiment: animal or person; settings: Liver, 6 h; remark: listed apart in the source
[21] = biological target: Phosphatidylinositol 4,5-bisphosphate 3-kinase catalytic subunit beta isoform (Homo sapiens, UniProt P42338); experiment: Inhibition of PI3Kbeta by AlphaScreen assay
Phosphatidylinositol 4,5-bisphosphate 3-kinase catalytic subunit beta isoform, sequence (P42338 whole entry, canonical isoform): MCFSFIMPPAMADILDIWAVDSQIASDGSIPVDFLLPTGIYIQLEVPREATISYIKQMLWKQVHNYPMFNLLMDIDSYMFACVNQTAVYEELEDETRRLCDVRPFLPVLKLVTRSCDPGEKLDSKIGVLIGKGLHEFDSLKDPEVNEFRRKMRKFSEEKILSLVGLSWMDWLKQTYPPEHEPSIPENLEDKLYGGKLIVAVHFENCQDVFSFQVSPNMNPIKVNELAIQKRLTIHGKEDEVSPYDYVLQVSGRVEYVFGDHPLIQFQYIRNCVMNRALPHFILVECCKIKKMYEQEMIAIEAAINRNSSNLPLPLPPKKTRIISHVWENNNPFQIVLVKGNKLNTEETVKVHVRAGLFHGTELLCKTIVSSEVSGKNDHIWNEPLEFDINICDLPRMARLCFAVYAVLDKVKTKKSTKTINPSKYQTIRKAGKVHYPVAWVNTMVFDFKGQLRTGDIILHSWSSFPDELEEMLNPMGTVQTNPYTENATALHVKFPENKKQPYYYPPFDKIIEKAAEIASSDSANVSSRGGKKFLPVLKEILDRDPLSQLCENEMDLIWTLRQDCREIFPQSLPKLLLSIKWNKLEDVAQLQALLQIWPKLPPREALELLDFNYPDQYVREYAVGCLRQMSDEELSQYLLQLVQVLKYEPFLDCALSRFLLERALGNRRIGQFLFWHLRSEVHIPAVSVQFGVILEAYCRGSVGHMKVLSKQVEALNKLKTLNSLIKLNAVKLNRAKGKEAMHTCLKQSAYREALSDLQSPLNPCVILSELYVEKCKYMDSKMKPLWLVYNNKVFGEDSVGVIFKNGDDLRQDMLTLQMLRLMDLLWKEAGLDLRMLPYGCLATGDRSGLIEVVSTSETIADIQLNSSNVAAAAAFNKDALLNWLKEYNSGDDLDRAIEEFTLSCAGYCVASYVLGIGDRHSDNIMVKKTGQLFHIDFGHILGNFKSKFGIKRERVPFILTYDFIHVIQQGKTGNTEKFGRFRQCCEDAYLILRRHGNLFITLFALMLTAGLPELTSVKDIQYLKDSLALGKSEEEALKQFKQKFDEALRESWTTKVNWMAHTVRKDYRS

[22] = Inhibition of mTORC1-mediated 4EBP1-phosphorylation in human U87 cells; assay type: cell-based, U-87MG ATCC; settings: Homo sapiens, U-87 MG; read-out: IC50
[23] = Inhibition of mTORC1-mediated pS6 Ser240/244-phosphorylation in human U87MG cells; assay type: cell-based, U-87MG ATCC; settings: U-87 MG
In short: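 Cell assay in U87MG cells measuring phosphorylation of the mTOR substrate S6 (S240/244), n ≥ 2.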

[24] = Drug excretion in iv dosed Sprague-Dawley rat urine; assay type: ADME, organism-based; settings: in vivo
[25] = test system: Rattus norvegicus; experiment: Drug metabolism in po dosed Sprague-Dawley rat assessed as triazine amine glucuronide derivative; assay type: ADME, organism-based; settings: in vivo
[26] = Volume of distribution at steady state in rat at 0.5 mg/kg, iv; assay type: ADME, organism-based; parameters: dose 0.5 mg/kg, route intravenous; settings: in vivo, read-out: Vdss
[27] = Efflux ratio of apparent permeability from basal to apical to apical to basal side of pig LLC-PK1 cells; assay type: ADME, cell-based, Sus scrofa
[28] = Clearance in rat at 1 mg/kg, iv; assay type: ADME, organism-based; parameters: dose 1 mg/kg, route intravenous; settings: in vivo
[29] = Plasma protein binding in rat at 5 mg/kg, po; assay type: ADME, organism-based; parameters: dose 5 mg/kg, route oral; settings: read-out: PPB (converted)
[30] = test system: Mus musculus; experiment: Toxicity in mouse assessed adverse effects at 60 mg/kg, po administered QD for 7 days relative to vehicle-treated control; assay type: organism-based; parameters: dose 60 mg/kg, route oral; settings: in vivo, 168 h
In short: (§3)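 Seven-day tolerability study in mice, n = 5 per group. Oral dosing QD at 60 or 100 mg/kg. Body weight monitored; animals with average weight loss >20% removed from study.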

[31] = test system: Mus musculus; experiment: Inhibition of mTORC2 in po dosed mouse assessed as inhibition of HGF-induced AKT Ser473-phosphorylation in liver tissue at 100 mg/kg, po measured at >8 hrs; assay type: functional, organism-based; parameters: dose 100 mg/kg; in short: as §1
[32] = Oral bioavailability in rat at 5 mg/kg; assay type: ADME, organism-based; settings: in vivo
In short: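 Rat oral PK at 5.0 mpk in 1% Tween 80, 2% HPMC, 97% H2O, pH 2.2 (methanesulfonic acid).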

[33] = test system: U-87MG ATCC; experiment: Antitumor activity against human U87MG cells xenografted in po dosed mouse assessed as tumor growth inhibition administered QD for 2 weeks; assay type: functional, organism-based; in short: as §2
[34] = test system: Mus musculus; experiment: Inhibition of mTORC1 in po dosed mouse assessed as inhibition of HGF-induced pS6-phosphorylation in liver tissue at 100 mg/kg, po measured at >8 hrs; assay type: functional, organism-based; parameters: dose 100 mg/kg; in short: as §1
[35] = test system: Mus musculus; experiment: Inhibition of PI3Kalpha in po dosed mouse assessed as inhibition of HGF-induced AKT Thr308-phosphorylation in liver tissue at 100 mg/kg, po measured at >8 hrs; assay type: functional, organism-based; parameters: dose 100 mg/kg; in short: as §1
[36] = Apparent permeability from apical to basal side of pig LLC-PK1 cells; assay type: ADME, cell-based, Sus scrofa
[37] = test system: Rattus norvegicus; experiment: Drug metabolism in po dosed Sprague-Dawley rat assessed as imidazopyridine oxidation; assay type: ADME, organism-based; settings: in vivo
[38] = test system: Mus musculus; experiment: Inhibition of mTORC2 in po dosed mouse assessed as inhibition of HGF-induced AKT Ser473-phosphorylation in liver tissue at 100 mg/kg, po measured at 24 hrs; assay type: functional, organism-based; parameters: dose 100 mg/kg; in short: as §1
[39] = AUC in rat at 0.5 mg/kg, iv; assay type: ADME, organism-based, Plasma; parameters: dose 0.5 mg/kg, route intravenous; settings: plasma
[40] = test system: Mus musculus; experiment: Toxicity in mouse assessed weight loss at 100 mg/kg, po administered QD for 7 days measured on day 3 relative to vehicle-treated control; assay type: organism-based; parameters: dose 100 mg/kg, route oral; settings: in vivo, 168 h; in short: as §3
[41] = Clearance in rat liver microsomes; assay type: ADME, Microsome; settings: read-out: CLH
[42] = Clearance in rat at 0.5 mg/kg, iv; assay type: ADME, organism-based; parameters: dose 0.5 mg/kg, route intravenous; settings: in vivo
[43] = biological target: Phosphatidylinositol 4,5-bisphosphate 3-kinase catalytic subunit alpha isoform (Homo sapiens, UniProt P42336); experiment: Inhibition of PI3Kalpha by AlphaScreen assay
Phosphatidylinositol 4,5-bisphosphate 3-kinase catalytic subunit alpha isoform, sequence (P42336 whole entry, canonical isoform): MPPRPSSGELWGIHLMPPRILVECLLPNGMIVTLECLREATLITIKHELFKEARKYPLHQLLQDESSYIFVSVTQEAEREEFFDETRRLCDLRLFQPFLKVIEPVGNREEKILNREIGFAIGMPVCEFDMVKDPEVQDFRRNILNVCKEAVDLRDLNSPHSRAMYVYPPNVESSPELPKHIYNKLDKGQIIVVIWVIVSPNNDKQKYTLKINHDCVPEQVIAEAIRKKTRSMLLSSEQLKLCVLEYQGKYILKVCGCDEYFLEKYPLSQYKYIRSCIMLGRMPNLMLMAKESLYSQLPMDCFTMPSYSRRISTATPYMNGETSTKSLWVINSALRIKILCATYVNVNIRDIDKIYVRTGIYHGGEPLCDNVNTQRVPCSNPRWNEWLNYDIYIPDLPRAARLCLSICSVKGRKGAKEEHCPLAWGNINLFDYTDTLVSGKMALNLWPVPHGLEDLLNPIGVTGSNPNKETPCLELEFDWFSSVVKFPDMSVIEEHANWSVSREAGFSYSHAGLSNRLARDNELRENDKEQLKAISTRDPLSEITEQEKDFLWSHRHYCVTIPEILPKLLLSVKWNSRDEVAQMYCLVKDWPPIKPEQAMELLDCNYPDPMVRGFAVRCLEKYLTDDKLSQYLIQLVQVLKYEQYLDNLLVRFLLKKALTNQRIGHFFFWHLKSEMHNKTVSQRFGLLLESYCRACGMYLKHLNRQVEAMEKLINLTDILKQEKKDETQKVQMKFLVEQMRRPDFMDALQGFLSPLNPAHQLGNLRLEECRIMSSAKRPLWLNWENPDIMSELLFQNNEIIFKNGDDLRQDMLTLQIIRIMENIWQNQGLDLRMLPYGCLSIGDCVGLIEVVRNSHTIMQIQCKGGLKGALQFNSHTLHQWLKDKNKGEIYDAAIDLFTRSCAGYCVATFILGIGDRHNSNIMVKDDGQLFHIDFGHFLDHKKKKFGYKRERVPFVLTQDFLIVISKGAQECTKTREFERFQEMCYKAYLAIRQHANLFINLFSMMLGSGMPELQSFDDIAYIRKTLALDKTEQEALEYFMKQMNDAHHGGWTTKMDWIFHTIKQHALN

For `Cc1nc(N)nc(-c2c(Nc3cc[nH]n3)nc3ccccn23)n1`, the IC50 [1] was 19 nM, the Papp B→A [2] was 33.7 ×10⁻⁶ cm/s and the solubility [3] was 6.3 µg/mL (≈ 20.5 µM). For the same compound, the Vd [4] was 1.1 L/kg, the IC50 [5] was 53 nM and the inhibition [6] was “inactive”. The inhibition in vivo at 30 mg/kg [7] was 84%, the bioavailability [8] was 24% and the Drug metabolism [9] was “Active”. It also gave a solubility [10] of 27 µg/mL (≈ 87.9 µM), a solubility [11] greater than 200 µg/mL and an inhibition in vivo at 60 mg/kg [12] of 82%. For the same compound, the inhibition [13] was “inactive”, the Drug excretion [14] was “Active” and the half-life [15] was 27 min. The inhibition [16] was “Dose-dependent effect”, the microsomal CLint [17] was 24 µL/min/mg and the half-life [18] was 26.4 min. The TGI [19] was “Dose-dependent effect”, the IC50 [20] was 71 nM and the IC50 [21] was 1130 nM. For the same compound, the IC50 [22] was 162 nM, the IC50 [23] was 69 nM and the Drug excretion [24] was “Active”. For the same compound, the Drug metabolism [25] was “Active”, the Vd [26] was 1.14 L/kg and the efflux ratio [27] was 2.4. For the same compound, the clearance [28] was 30 mL/min/kg, the fraction unbound [29] was 0.023 and the Activity [30] was “Non-toxic”. For the same compound, the inhibition [31] was “Active”, the bioavailability [32] was 24% and the TGI [33] was “Dose-dependent effect”. For the same compound, the inhibition [34] was “Active”, the inhibition [35] was “Active” and the Papp A→B [36] was 13.8 ×10⁻⁶ cm/s. For the same compound, the Drug metabolism [37] was “Active”, the inhibition [38] was “inactive” and the AUC [39] was 1.8 µM·h. The Activity [40] was greater than 20%, the microsomal CLint [41] was 29 µL/min/mg and the clearance [42] was 30 mL/min/kg. It also gave an IC50 [43] of 590 nM.
